Results gathered from unrelated publications.
Each line is one published result; the experiments were not run side by side.
Effect on: cell growth or viability

| Compound | cell line | assay | setting | endpoint | result |
| --- | --- | --- | --- | --- | --- |
| N.N.[Cl][Pt][Cl] | BEAS-2B | MTT | 24 h | IC50 | > 100000 nM |
| COc1c(C)c2c(c(O)c1C/C=C(\C)CCC(=O)O)C(=O)OC2 | MDA-MB-468 | – | – | IC50 | 417 nM |
| N.N.[Cl][Pt][Cl] | HBL1 | ATP luminescence | 72 h | IC50 | 1310 nM |
| N.N.[Cl][Pt][Cl] | MDA-MB-468 | MTT | 48 h, dark | IC50 | 6970 nM |
| Cn1cc2cc(C(F)(F)c3nnc4ccc(-c5cnn(C6CC6)c5)nn34)c(F)cc2n1 | KATO III | CCK-8 | 72 h | IC50 | > 1000 nM |
| O=C(CCCCCCNC(=O)c1cnc(N(c2ccccc2)c2ccccc2)nc1)NO | MV4-11 | ATP luminescence | 72 h | EC50 | 713 nM |
| N.N.[Cl][Pt][Cl] | MDA-MB-468 | MTT | 48 h | IC50 | 5000 nM |
| CN(C)c1ccc(C(=O)NCCCCCCC(=O)NO)cc1 | HBL1 | ATP luminescence | 0.1 µM, 5 days | viability | 125% |
